One molecule from ChEMBL document CHEMBL1177730, “Bivalent diketopiperazine-based tropomysin receptor kinase C (TrkC) antagonists” (J Med Chem, 2010) can be followed below.

Data set [1] deals with High affinity nerve growth factor receptor (Homo sapiens) (UniProt P04629). The data set can be described thus: Binding affinity to human TrkA expressed in mouse NIH/3T3 cells by FACS analysis. The class given is cell-based. The settings on record: NIH3T3. In short, it runs like this:
(§1)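 Stably transfected NIH-3T3 cells expressing the indicated receptor were incubated at 4 °C with biotin-tagged ligand (50 μM), then with fluorescein-avidin. After washing, cells were analysed by flow cytometry. Background mean channel fluorescence of NIH-IGF-1R cells was subtracted to give specific binding. Mean ± SEM, n = 3 independent experiments.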
(In general: A flow cytometer gives signals particle by particle.)

Data set [2] concerns the target NT-3 growth factor receptor (Homo sapiens) (UniProt Q16288). Kind of data set: Binding affinity at human TrkC expressed in mouse NIH/3T3 cells by FACS analysis. To be noted: NIH3T3. The class given is cell-based. In a few lines:
as §1

For data set [3], the target named is Insulin-like growth factor 1 receptor (Homo sapiens) (UniProt P08069). Kind of data set: Binding affinity to human IGF1R expressed in mouse NIH/3T3 cells by FACS analysis. The settings on record: NIH3T3. It counts as cell-based.
Insulin-like growth factor 1 receptor (Homo sapiens), sequence (P08069 31-736 limits assumed): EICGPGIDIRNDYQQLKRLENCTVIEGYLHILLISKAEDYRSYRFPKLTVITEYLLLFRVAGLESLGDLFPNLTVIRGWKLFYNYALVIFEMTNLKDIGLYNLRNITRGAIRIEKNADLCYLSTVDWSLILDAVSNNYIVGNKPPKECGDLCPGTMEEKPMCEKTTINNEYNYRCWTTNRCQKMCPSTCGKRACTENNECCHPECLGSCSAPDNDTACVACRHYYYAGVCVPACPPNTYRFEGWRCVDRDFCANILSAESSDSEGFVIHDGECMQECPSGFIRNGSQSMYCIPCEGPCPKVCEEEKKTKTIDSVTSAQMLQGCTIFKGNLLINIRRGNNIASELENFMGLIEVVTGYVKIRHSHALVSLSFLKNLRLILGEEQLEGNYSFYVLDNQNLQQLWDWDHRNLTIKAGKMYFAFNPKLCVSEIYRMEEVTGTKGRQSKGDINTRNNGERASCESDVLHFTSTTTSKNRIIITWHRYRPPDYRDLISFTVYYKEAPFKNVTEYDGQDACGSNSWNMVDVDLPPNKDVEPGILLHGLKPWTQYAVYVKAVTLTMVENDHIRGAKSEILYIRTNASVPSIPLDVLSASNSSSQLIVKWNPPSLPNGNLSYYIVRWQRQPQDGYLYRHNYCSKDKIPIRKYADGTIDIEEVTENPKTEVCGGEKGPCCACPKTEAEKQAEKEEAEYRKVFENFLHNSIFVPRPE
Insulin-like growth factor 1 receptor (Homo sapiens), sequence (P08069 741-1367 limits assumed): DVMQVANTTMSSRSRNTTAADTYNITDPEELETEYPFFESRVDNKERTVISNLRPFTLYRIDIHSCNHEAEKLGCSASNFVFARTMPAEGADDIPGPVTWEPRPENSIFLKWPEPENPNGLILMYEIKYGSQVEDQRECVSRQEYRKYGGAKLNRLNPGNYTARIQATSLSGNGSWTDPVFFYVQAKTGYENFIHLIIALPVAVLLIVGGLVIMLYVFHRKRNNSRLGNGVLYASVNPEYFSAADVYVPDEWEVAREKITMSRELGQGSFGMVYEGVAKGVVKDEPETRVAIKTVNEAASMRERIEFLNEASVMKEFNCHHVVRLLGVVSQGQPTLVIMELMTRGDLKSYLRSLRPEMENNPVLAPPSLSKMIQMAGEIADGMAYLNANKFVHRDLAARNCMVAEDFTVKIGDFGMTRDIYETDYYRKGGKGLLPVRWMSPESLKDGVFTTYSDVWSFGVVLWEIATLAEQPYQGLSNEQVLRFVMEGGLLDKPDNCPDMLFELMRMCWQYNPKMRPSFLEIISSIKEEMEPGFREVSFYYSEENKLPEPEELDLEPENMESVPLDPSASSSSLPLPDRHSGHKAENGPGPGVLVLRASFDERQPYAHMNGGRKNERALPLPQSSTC
Data set [4] deals with Tumor necrosis factor receptor superfamily member 16 (p75NTR, NGFR) (Homo sapiens) (UniProt P08138). The data set can be described thus: Binding affinity to human p75 expressed in mouse NIH/3T3 cells by FACS analysis. The settings on record: NIH3T3.
Tumor necrosis factor receptor superfamily member 16 (p75NTR, NGFR) (Homo sapiens), sequence (P08138 whole entry, looked up): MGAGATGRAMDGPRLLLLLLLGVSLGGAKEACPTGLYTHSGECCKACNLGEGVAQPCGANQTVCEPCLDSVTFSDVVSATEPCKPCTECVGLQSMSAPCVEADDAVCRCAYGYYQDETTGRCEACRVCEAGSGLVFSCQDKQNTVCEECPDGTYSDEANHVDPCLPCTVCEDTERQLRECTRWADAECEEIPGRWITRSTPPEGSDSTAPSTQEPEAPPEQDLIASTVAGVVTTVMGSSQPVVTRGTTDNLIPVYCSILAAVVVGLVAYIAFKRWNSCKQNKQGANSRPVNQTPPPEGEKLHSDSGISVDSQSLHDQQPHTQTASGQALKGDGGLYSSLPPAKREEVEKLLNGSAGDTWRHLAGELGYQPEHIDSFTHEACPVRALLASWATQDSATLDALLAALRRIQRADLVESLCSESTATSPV
Data set [5] has as its target Insulin-like growth factor 1 receptor (Homo sapiens) (UniProt P08069). Kind of data set: Antagonist activity at human IGF1R expressed in mouse NIH/3T3 cells assessed as inhibition of IGF-induced cytoprotection at 20 uM by MTT assay relative to IGF. To be noted: NIH3T3. It counts as functional, cell-based. In a few lines: (§2)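 Survival of NIH-3T3 cells expressing TrkA, TrkC or IGF-1R was measured by MTT in serum-free medium. Medium held the matching growth factor (NGF for TrkA, NT-3 for TrkC, IGF-1 for IGF-1R) at optimal 10 nM or sub-optimal 0.2 nM, ± compound at 20 μM. Survival was expressed relative to optimal growth factor-mediated survival (100%); average ± sd.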
For orientation: Tetrazolium dyes change colour on reduction, which living cells bring about.

In data set [6] the target is High affinity nerve growth factor receptor (Homo sapiens) (UniProt P04629). The data set can be described thus: Antagonist activity at human TrkA expressed in mouse NIH/3T3 assessed as inhibition of NGF-induced cytoprotection at 20 uM by MTT assay relative to NGF. The class given is functional, cell-based. The settings on record: NIH3T3. In a few lines: as §2
High affinity nerve growth factor receptor (Homo sapiens), sequence (P04629 33-796 limits assumed): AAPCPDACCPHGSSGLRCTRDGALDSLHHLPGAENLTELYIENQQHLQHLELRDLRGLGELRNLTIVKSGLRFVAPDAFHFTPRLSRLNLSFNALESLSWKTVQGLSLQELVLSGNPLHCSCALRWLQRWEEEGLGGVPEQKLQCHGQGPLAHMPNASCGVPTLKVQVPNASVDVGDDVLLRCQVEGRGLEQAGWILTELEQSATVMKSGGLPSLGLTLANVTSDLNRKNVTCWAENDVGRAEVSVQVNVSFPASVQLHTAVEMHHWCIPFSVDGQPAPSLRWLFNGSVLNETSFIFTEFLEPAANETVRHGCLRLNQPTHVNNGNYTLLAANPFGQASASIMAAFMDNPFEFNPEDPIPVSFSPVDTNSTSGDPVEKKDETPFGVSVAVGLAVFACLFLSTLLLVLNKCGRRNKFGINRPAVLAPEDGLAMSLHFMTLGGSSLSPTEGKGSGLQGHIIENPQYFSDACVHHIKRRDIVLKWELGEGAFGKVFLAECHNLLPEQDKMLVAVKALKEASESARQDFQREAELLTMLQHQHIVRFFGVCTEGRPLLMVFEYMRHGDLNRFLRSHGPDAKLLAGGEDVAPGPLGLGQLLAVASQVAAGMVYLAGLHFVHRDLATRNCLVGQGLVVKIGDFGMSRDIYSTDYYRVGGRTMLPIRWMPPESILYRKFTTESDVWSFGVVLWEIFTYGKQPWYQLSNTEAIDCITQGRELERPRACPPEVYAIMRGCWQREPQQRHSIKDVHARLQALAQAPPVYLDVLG
In data set [7] the target is NT-3 growth factor receptor (Homo sapiens) (UniProt Q16288). Kind of data set: Antagonist activity at human TrkC expressed in mouse NIH/3T3 cells assessed as inhibition of NT3-induced cytoprotection at 20 uM by MTT assay relative to NT3. To be noted: NIH3T3. It counts as functional, cell-based. In short, it runs like this:
as §2

Data set [8] has as its target High affinity nerve growth factor receptor (Homo sapiens) (UniProt P04629). Kind of data set: Antagonist activity at human TrkA expressed in mouse NIH/3T3 cells assessed as decrease in NGF-induced tyrosin phosphorylation at 20 uM after 20 mins by Western blotting. It counts as functional, cell-based. To be noted: NIH3T3.
Data set [9] addresses Insulin-like growth factor 1 receptor (Homo sapiens) (UniProt P08069). The data set can be described thus: Antagonist activity at human IGF1R expressed in mouse NIH/3T3 cells assessed as decrease in IGF-induced tyrosin phosphorylation at 20 uM after 20 mins by Western blotting. It counts as functional, cell-based. The settings on record: NIH3T3.
Another data set deals with NIH3T3. Kind of data set: Cytotoxicity against mouse NIH/3T3 cells by MTT assay. The class given is cell-based.
Data set [10] deals with NT-3 growth factor receptor (Homo sapiens) (UniProt Q16288). The data set can be described thus: Antagonist activity at human TrkC expressed in mouse NIH/3T3 cells assessed as decrease in NT3-induced TrkC-pTyr level at 20 uM after 20 mins by Western blotting. Set-up: scale not given: the % may be the effect or the level left. The settings on record: NIH3T3. It counts as functional, cell-based. In a few lines: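 NIH3T3-TrkC cells were exposed to NT-3 (2 nM) ± compound (20 μM) for 20 min. Detergent lysates were Western blotted with anti-pTyr mAb 4G10 and anti-phospho-MAPK, then re-blotted for actin to normalise loading. Bands were quantified by densitometry.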
NT-3 growth factor receptor (Homo sapiens), sequence (Q16288 32-839 limits assumed): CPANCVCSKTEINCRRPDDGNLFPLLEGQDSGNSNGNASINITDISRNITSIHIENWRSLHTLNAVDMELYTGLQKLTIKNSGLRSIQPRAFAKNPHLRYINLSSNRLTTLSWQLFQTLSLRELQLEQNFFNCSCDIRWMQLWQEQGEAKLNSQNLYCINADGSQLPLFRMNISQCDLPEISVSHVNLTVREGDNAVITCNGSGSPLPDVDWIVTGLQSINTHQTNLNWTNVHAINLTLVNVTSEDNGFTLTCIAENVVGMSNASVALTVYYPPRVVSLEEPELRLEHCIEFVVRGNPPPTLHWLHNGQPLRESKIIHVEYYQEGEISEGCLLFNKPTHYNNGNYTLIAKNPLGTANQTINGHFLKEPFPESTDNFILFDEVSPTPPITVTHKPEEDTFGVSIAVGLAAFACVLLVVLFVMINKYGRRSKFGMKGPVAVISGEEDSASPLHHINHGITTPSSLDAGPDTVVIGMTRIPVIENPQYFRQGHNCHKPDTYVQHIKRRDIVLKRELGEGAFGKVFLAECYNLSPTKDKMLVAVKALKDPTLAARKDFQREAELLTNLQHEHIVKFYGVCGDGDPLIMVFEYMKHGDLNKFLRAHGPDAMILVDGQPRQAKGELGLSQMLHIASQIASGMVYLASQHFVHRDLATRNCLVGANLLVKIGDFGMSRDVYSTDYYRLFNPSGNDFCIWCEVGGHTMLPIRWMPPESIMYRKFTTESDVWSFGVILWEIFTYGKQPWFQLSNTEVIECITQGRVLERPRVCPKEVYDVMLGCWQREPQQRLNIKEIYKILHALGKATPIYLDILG
A general note: A western blot detects proteins with antibodies after separation by electrophoresis.

Molecules are shown by their SMILES. Active and inactive are the calls of the source. The rule behind the calls is not given here.

`CN1C(=O)CN([C@@H](CCCCN)C(=O)NCCCCCCCCCCC(=O)N2CCN(c3nc(NCCCC[C@@H]4SC[C@@H]5NC(=O)N[C@@H]54)nc(N4CCN(C(=O)[C@H](CCCCN)N5CC(=O)N(C)[C@@H](CCC(=O)O)C5=O)CC4)n3)CC2)C(=O)[C@@H]1CCC(=O)O`: the result in data set [1], in [3], in data set [4], in data set [8] and in [9] was inactive. The outcome in [2] was Active. The inhibition entry in data set [5] and in [6] was “inactive” each time. Besides, the inhibition in [7] was found to be 30%. Besides, the Activity entry in the data set with NIH3T3 was “Non-toxic”; in data set [10], 40%.

The inhibition is how much of the control response was suppressed.
